How the values were obtained:
Canis familiaris [1] = experiment: Mean arterial blood pressure was determined by intraduodenal administration of two dosages of 10 mg/kg of (high dose) compound in anesthetized dogs. Value was reported for experiment 1; format: functional, Canis lupus familiaris
Method in brief: (§1)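 Anesthetized dogs received two intraduodenal doses, the second cumulative (low dose/high dose). Left ventricular FRP and CT were measured 15, 30 and 45 min after dosing. Heart rate and mean blood pressure were taken during nonpacing intervals. Values are percent change from control. The vehicle was 5% dextrose in water/tragacanth. Activity was defined as ≥12% prolongation of FRP or CT.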

Canis familiaris [2] = species on record: Canis familiaris; experiment: In vitro electrophysiological evaluation in canine cardiac ventricular muscle reported as maximum % change for conduction time(CT) at 0.1-10 uM concentration range; Minimal (<IO%increase or a decrease in CT); format: functional, Canis lupus familiaris, Muscle tissue
Method in brief: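 Canine right ventricular/papillary muscle strips in oxygenated Tyrode's, extracellular extra-stimulus conduction-interval method. FRP and CT are read from conduction-interval curves before and during rising concentrations. Compound is a 10 mM aqueous stock diluted into Tyrode's. Each strip is used once as its own control. Readouts are percent change from control at 10 μM, plus the maximum change with its concentration.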

Canis familiaris [3] = experiment: Mean arterial blood pressure was determined by intraduodenal administration of two dosages of 3 mg/kg of (high dose) compound in anesthetized dogs. Value was reported for experiment 3; format: functional, Canis lupus familiaris
Method in brief: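 Anesthetized dogs, usually given two intraduodenal doses, with the second dose cumulative (low/high). Left ventricular FRP and CT were determined at 15, 30 and 45 min after dosing. HR and BP were measured during nonpacing intervals. Values are % change from control at low/high dose, for individual animals. The vehicle-stability set used 5% dextrose in water/tragacanth (n = 8).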

Canis familiaris [4] = experiment: Left ventricular refractory period was determined by intraduodenal administration of two dosages of 3 mg/kg of (low dose) compound in anesthetized dogs. Value was reported for experiment 1; format: functional, Canis lupus familiaris, Cardiac ventricle; method in brief: as §1

With `CCCCCCC[N+](CC)(CC)CCCCc1ccc(Cl)cc1.O=P([O-])(O)O` [CLOFILIUM PHOSPHATE] the Mean blood pressure (Canis familiaris [1]) was -11%, the CT (Canis familiaris [2]) was under 10% and the Mean blood pressure (Canis familiaris [3]) was 0%. For the same molecule, the “LV FRP” value (Canis familiaris [4]) was 10%.
